# Experimental data from different studies.
# Protocols differ between the studies behind these lines.
# Target: D(3) dopamine receptor (DRD3, Homo sapiens, UniProt P35462)
SMILES,assay,setting,inhibition [%]
CN(CCN1CCC(OC(=O)Nc2ccccc2-c2ccccc2)CC1)C(=O)c1ccc(CN2CCC(C(N)=O)CC2)cc1,"ligand displacement, radioligand",1 µM,-4
c1ccc(C(NCCNC(c2ccccc2)c2ccccc2)c2ccccc2)cc1,cell-free assay,10 µM,77
CCc1ccc(OCC(=O)N2CCN(Cc3ccc4c(c3)OCO4)CC2)c(Br)c1,"enzyme activity, inhibitor",10 µM,-4.8
COc1ccc(S(=O)(=O)N2CCCCC2)cc1C,"ligand displacement, radioligand",10 µM,< 30
COCc1c(-c2cc3cc(C)cc(OC)c3s2)c2c(N)ncnn2c1CN1CCNC(=O)C1,"ligand displacement, radioligand",10 µM,29
CC(C)N1CCC[C@H]1CNC(=O)c1cn(C2CCCC2)c(=O)c2c1c1ccccc1n2C,"ligand displacement, radioligand",10 µM,26
O=C(Nc1cccnn1)N1CCN([C@@H]2CCOc3cc(C(F)(F)F)ccc32)CC1,cell-free assay,20 µM,9
N#CC1(c2ccccn2)CCN(Cc2cc(C(=O)O)c(=O)n3ccccc23)CC1,cell-free assay,10 µM,-7.39
C[C@H](C(=O)N[C@H]1COc2ccccc2[C@@H]1S(C)(=O)=O)c1ccc(F)cc1,cell-free assay,10 µM,6
CC(C)Cn1cnc2c(N)nc3ccccc3c21,"ligand displacement, radioligand",10 µM,18
c1ccc(C2(N3CCCCC3)CCCCC2)cc1,"enzyme activity, inhibitor",10 µM,-9.9
Cc1c(N2CCNCC2)nc2ccc(Br)cc2c1C(=O)NC[C@H](CCC(=O)O)c1ccccc1Cl,ligand displacement,10 µM,3.81
COc1ccc(C(=O)NCc2cc(C(C)C)no2)cc1OC1CCN(C)CC1,"ligand displacement, radioligand",10 µM,15
